Assay results taken from ChEMBL document CHEMBL1122368, “Synthesis and antihypertensive activity of some new quinazoline derivatives” (1983).

Columns and labels:
Rattus norvegicus [1] = assay: Hypotensive activity in anesthetized rats, dose that produced a 30% fall in mean blood pressure after 30 minutes; type: functional
Outline: (§1)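 Normotensive rats under urethane anaesthesia, arterial pressure recorded, femoral vein cannulated. Dosing iv in rising doses (0.01, 0.1, 1, 10 μmol/kg) at 30-min intervals, 1 mL/kg over 2 min; solvent controls; colonic temperature 38.0 ± 0.3 °C. Fall in pressure read 30 min after injection. ED30 is the dose (μmol/kg) giving a 30% fall in mean blood pressure.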

Rattus norvegicus [2] = assay: Hypotensive activity in anesthetized rats, dose that produced a 30% fall in mean blood pressure; type: functional
Outline: as §1, with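 “min; solvent-treated controls. Colonic” for “min; solvent controls; colonic”, “temperature held at” for “temperature”, “°C. Effect” for “°C. Fall in pressure”, “read at its maximum, 1–5” for “read 30”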

Rattus norvegicus [3] = assay: Antihypertensive activity as fall in systolic blood pressure after 3 hr of 10 uM/kg po dosing in Spontaneously hypertensive rats.; type: functional, Artery
Outline: (§2)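 Conscious spontaneously hypertensive rats dosed by gavage, about 1 mL/rat. Systolic pressure recorded by tail-cuff after warming the rats 30 min at 36 °C. Fall in systolic BP (mmHg) read versus control values; listed values are significant decreases (p ≤ 0.05), otherwise marked NS. Baseline systolic pressure 175–190 mmHg across experiments.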

Rattus norvegicus [4] = assay: Antihypertensive activity as fall in systolic blood pressure after 1 hr of 10 uM/kg po dosing in Spontaneously hypertensive rats.; type: functional, Artery; outline: as §2
Rattus norvegicus [5] = assay: Antihypertensive activity as fall in systolic blood pressure after 1 h of 1 umol/kg po dosing in Spontaneously hypertensive rats.; type: functional, Artery; outline: as §2
Rattus norvegicus [6] = assay: Antihypertensive activity as fall in systolic blood pressure after 5 hr of 10 uM/kg po dosing in Spontaneously hypertensive rats.; type: functional, Artery; outline: as §2
Rattus norvegicus [7] = assay: Antihypertensive activity as fall in systolic blood pressure after 5 h of 1 umol/kg po dosing in Spontaneously hypertensive rats;NS means nonsignificant change in blood pressure.; type: functional, organism-based; details: Artery; outline: as §2
Rattus norvegicus [8] = assay: Antihypertensive activity as fall in systolic blood pressure after 3 hr of 1 umol/kg po dosing in Spontaneously hypertensive rats.; type: functional, Artery; outline: as §2
Rattus norvegicus [9] = assay: Antihypertensive activity as fall in systolic blood pressure after 5 hr of 1 umol/kg po dosing in Spontaneously hypertensive rats.; type: functional, Artery; outline: as §2
Rattus norvegicus [10] = assay: Antihypertensive activity as fall in systolic blood pressure after 1 hr of 10 uM/kg po dosing in Spontaneously hypertensive rats;NS means nonsignificant change in blood pressure.; type: functional, organism-based; details: Artery; outline: as §2
Rattus norvegicus [11] = assay: Antihypertensive activity as fall in systolic blood pressure after 1 h of 0.3 umol/kg po dosing in Spontaneously hypertensive rats;NS means nonsignificant change in blood pressure.; type: functional, organism-based; details: Artery; outline: as §2
Rattus norvegicus [12] = assay: Antihypertensive activity as fall in systolic blood pressure after 1 h of 3 umol/kg po dosing in Spontaneously hypertensive rats.; type: functional, Artery; outline: as §2
Rattus norvegicus [13] = assay: Antihypertensive activity as fall in systolic blood pressure after 3 h of 0.3 umol/kg po dosing in Spontaneously hypertensive rats.; type: functional, Artery; outline: as §2
Rattus norvegicus [14] = assay: Antihypertensive activity as fall in systolic blood pressure after 3 h of 3 umol/kg po dosing in Spontaneously hypertensive rats.; type: functional, Artery; outline: as §2
Rattus norvegicus [15] = assay: Antihypertensive activity as fall in systolic blood pressure after 5 h of 0.3 umol/kg po dosing in Spontaneously hypertensive rats.; type: functional, Artery; outline: as §2
Rattus norvegicus [16] = assay: Antihypertensive activity as fall in systolic blood pressure after 5 hr of 3 umol/kg po dosing in Spontaneously hypertensive rats.; type: functional, Artery; outline: as §2
Rattus norvegicus [17] = assay: Antihypertensive activity as fall in systolic blood pressure after 3 hr of 1 uM/kg po dosing in Spontaneously hypertensive rats.; type: functional, Artery; outline: as §2
Rattus norvegicus [18] = assay: Antihypertensive activity as fall in systolic blood pressure after 1 h of 100 umol/kg po dosing in Spontaneously hypertensive rats.; type: functional, Artery; outline: as §2
Rattus norvegicus [19] = assay: Antihypertensive activity as fall in systolic blood pressure after 1 hr of 1 uM/kg po dosing in Spontaneously hypertensive rats.; type: functional, Artery; outline: as §2
Rattus norvegicus [20] = assay: Antihypertensive activity as fall in systolic blood pressure after 3 hr of 100 umol/kg po dosing in Spontaneously hypertensive rats.; type: functional, Artery; outline: as §2
Rattus norvegicus [21] = assay: Antihypertensive activity as fall in systolic blood pressure after 5 h of 100 umol/kg po dosing in Spontaneously hypertensive rats.; type: functional, Artery; outline: as §2
Rattus norvegicus [22] = assay: Antihypertensive activity as fall in systolic blood pressure after 5 hr of 1 uM/kg po dosing in Spontaneously hypertensive rats.; type: functional, Artery; outline: as §2
Rattus norvegicus [23] = assay: Antihypertensive activity as fall in systolic blood pressure after 1 hr of 100 umol/kg po dosing in Spontaneously hypertensive rats.; type: functional, Artery; outline: as §2
Rattus norvegicus [24] = assay: Antihypertensive activity as fall in systolic blood pressure after 3 hr of 1 umol/kg po dosing in Spontaneously hypertensive rats;NS means nonsignificant change in blood pressure.; type: functional, organism-based; details: Artery; outline: as §2
Rattus norvegicus [25] = assay: Antihypertensive activity as fall in systolic blood pressure after 3 h of 100 umol/kg po dosing in Spontaneously hypertensive rats.; type: functional, Artery; outline: as §2

Row | Compound | ED30 (Rattus norvegicus [1]) [µM/kg] | ED30 (Rattus norvegicus [2]) [µM/kg] | other results
1 | CCCCC(=O)C1CCN(c2nc(N)c3cc(OC)c(OC)cc3n2)CC1.Cl | 0.06 | 0.03 | Decrease in SBP (Rattus norvegicus [3]): 36 mmHg; Decrease in SBP (Rattus norvegicus [4]): 40 mmHg; Decrease in SBP (Rattus norvegicus [5]): 13 mmHg; Decrease in SBP (Rattus norvegicus [6]): 27 mmHg; Decrease in SBP (Rattus norvegicus [7]): Not significant; Decrease in SBP (Rattus norvegicus [8]): 14 mmHg
2 | COc1cc2nc(N3CCC(C(O)C4CCCCC4)CC3)nc(N)c2cc1OC.Cl (configuration not stated) | 0.1 | 0.06 | Decrease in SBP (Rattus norvegicus [3]): 30 mmHg; Decrease in SBP (Rattus norvegicus [4]): 25 mmHg; Decrease in SBP (Rattus norvegicus [5]): 12 mmHg; Decrease in SBP (Rattus norvegicus [6]): 38 mmHg; Decrease in SBP (Rattus norvegicus [9]): 19 mmHg; Decrease in SBP (Rattus norvegicus [8]): 17 mmHg
3 | COc1cc2nc(N3CCC(C(=O)N4CCCCC4)CC3)nc(N)c2cc1OC.Cl | 0.08 | 0.02 | –
4 | COc1cc2nc(N3CCC(C(=O)N4C(C)CCC4C)CC3)nc(N)c2cc1OC.Cl (configuration not stated) | 0.2 | 0.08 | –
5 | CCC(=O)C1CCN(c2nc(N)c3cc(OC)c(OC)cc3n2)CC1.Cl | 30 | 5 | –
6 | COc1cc2nc(N3CCC(Cc4ccccc4)CC3)nc(N)c2cc1OC.Cl | 0.07 | 0.06 | –
7 | COc1cc2nc(N3CCC(C(=O)C4CCCCC4)CC3)nc(N)c2cc1OC.Cl | 0.1 | 0.07 | Decrease in SBP (Rattus norvegicus [3]): 54 mmHg; Decrease in SBP (Rattus norvegicus [10]): Not significant; Decrease in SBP (Rattus norvegicus [5]): 15 mmHg; Decrease in SBP (Rattus norvegicus [6]): 51 mmHg; Decrease in SBP (Rattus norvegicus [7]): Not significant; Decrease in SBP (Rattus norvegicus [8]): 20 mmHg
8 | COc1cc2nc(N3CCC(C(=O)N4CCCCC4C)CC3)nc(N)c2cc1OC.Cl (configuration not stated) | 0.9 | 0.1 | –
9 | COc1cc2nc(N3CCCC(C(=O)N4CCCC4)C3)nc(N)c2cc1OC.Cl (stereo in doubt; 6i) | 30 | 12 | –
10 | COc1cc2nc(N3CCC(C(C)O)CC3)nc(N)c2cc1OC.Cl (configuration not stated) | 0.7 | 0.5 | –
11 | CCOC(=O)C1CCCN(c2nc(N)c3cc(OC)c(OC)cc3n2)C1.Cl (stereo in doubt; 6cc) | – | 0.2 | –
12 | CCOC(=O)C1CCCN(c2nc(N)c3cc(OC)c(OC)cc3n2)C1.Cl (stereo in doubt; 6c) | 20 | 0.8 | –
13 | CCOC(=O)C1CCN(c2nc(N)c3cc(OC)c(OC)cc3n2)CC1.Cl | 30 | 0.3 | –
14 | COc1cc2nc(N3CCC(C(=O)c4cccs4)CC3)nc(N)c2cc1OC.Cl | 6 | 0.2 | –
15 | COc1cc2nc(N3CCC(C(=O)C4CCCC4)CC3)nc(N)c2cc1OC.Cl | 0.09 | 0.06 | Decrease in SBP (Rattus norvegicus [3]): 54 mmHg; Decrease in SBP (Rattus norvegicus [11]): Not significant; Decrease in SBP (Rattus norvegicus [4]): 45 mmHg; Decrease in SBP (Rattus norvegicus [5]): 18 mmHg; Decrease in SBP (Rattus norvegicus [12]): 34 mmHg; Decrease in SBP (Rattus norvegicus [13]): 11 mmHg; Decrease in SBP (Rattus norvegicus [14]): 34 mmHg; Decrease in SBP (Rattus norvegicus [15]): 11 mmHg; Decrease in SBP (Rattus norvegicus [6]): 50 mmHg; Decrease in SBP (Rattus norvegicus [16]): 35 mmHg; Decrease in SBP (Rattus norvegicus [9]): 21 mmHg; Decrease in SBP (Rattus norvegicus [8]): 20 mmHg
16 | COc1cc2nc(N3CCC(C(=O)N4CCC4)CC3)nc(N)c2cc1OC.Cl | 0.4 | 0.07 | –
17 | COc1cc2nc(N3CCC(C(=O)N4CCCCCC4)CC3)nc(N)c2cc1OC.Cl | 0.05 | 0.01 | –
18 | COc1cc2nc(N3CCC(C(=O)NC(C)(C)C)CC3)nc(N)c2cc1OC.Cl | 1 | 0.08 | –
19 | COc1cc2nc(N3CCN(C(=O)c4ccco4)CC3)nc(N)c2cc1OC [PRAZOSIN] | 0.03 | 0.01 | Decrease in SBP (Rattus norvegicus [3]): 36 mmHg; Decrease in SBP (Rattus norvegicus [17]): 30 mmHg; Decrease in SBP (Rattus norvegicus [18]): 38 mmHg; Decrease in SBP (Rattus norvegicus [4]): 38 mmHg; Decrease in SBP (Rattus norvegicus [19]): 29 mmHg; Decrease in SBP (Rattus norvegicus [20]): 30 mmHg; Decrease in SBP (Rattus norvegicus [21]): 26 mmHg; Decrease in SBP (Rattus norvegicus [6]): 34 mmHg; Decrease in SBP (Rattus norvegicus [22]): 26 mmHg
20 | COc1cc2nc(N3CCC(C)CC3)nc(N)c2cc1OC.Cl | – | 0.08 | –
21 | COc1cc2nc(N3CCC(C(=O)N4CCCC4)CC3)nc(N)c2cc1OC.Cl | 0.4 | 0.2 | –
22 | COc1cc2nc(N3CCC(C(=O)N4C(C)CCCC4C)CC3)nc(N)c2cc1OC.Cl (configuration not stated) | 0.2 | 0.08 | –
23 | COc1cc2nc(N3CCC(C(N)=O)CC3)nc(N)c2cc1OC.Cl | 0.8 | 0.1 | –
24 | COc1cc2nc(N3CCC(C(O)C4CCCC4)CC3)nc(N)c2cc1OC.Cl (configuration not stated) | 0.7 | 0.1 | –
25 | CCCCC(O)C1CCN(c2nc(N)c3cc(OC)c(OC)cc3n2)CC1.Cl (configuration not stated) | 0.7 | 0.1 | –
26 | COc1cc2nc(N3CCCC(C(=O)N4CCCC4)C3)nc(N)c2cc1OC.Cl (stereo in doubt; 6ii) | 15 | 10 | –
27 | COc1cc2nc(N3CCC(C(=O)N4CCCCCCC4)CC3)nc(N)c2cc1OC.Cl | 0.05 | 0.02 | Decrease in SBP (Rattus norvegicus [3]): 29 mmHg; Decrease in SBP (Rattus norvegicus [23]): 52 mmHg; Decrease in SBP (Rattus norvegicus [4]): 29 mmHg; Decrease in SBP (Rattus norvegicus [5]): 11 mmHg; Decrease in SBP (Rattus norvegicus [24]): Not significant; Decrease in SBP (Rattus norvegicus [21]): 83 mmHg; Decrease in SBP (Rattus norvegicus [6]): 26 mmHg; Decrease in SBP (Rattus norvegicus [7]): Not significant; Decrease in SBP (Rattus norvegicus [25]): 66 mmHg
28 | COc1cc2nc(N3CCC(C(=O)OCC(C)(C)C)CC3)nc(N)c2cc1OC.Cl | 2 | 0.03 | –
